The source of these data is ChEMBL document CHEMBL4665790, “Photohormones Enable Optical Control of the Peroxisome Proliferator-Activated Receptor γ (PPARγ)” (J Med Chem, 2020).

Active and inactive are the calls of the source. The calls are words filed in the database; no cut-off is given here.

The target in assay [1] is T1, Peroxisome proliferator-activated receptor gamma (Homo sapiens, UniProt P37231).
T1 sequence (P37231 whole entry): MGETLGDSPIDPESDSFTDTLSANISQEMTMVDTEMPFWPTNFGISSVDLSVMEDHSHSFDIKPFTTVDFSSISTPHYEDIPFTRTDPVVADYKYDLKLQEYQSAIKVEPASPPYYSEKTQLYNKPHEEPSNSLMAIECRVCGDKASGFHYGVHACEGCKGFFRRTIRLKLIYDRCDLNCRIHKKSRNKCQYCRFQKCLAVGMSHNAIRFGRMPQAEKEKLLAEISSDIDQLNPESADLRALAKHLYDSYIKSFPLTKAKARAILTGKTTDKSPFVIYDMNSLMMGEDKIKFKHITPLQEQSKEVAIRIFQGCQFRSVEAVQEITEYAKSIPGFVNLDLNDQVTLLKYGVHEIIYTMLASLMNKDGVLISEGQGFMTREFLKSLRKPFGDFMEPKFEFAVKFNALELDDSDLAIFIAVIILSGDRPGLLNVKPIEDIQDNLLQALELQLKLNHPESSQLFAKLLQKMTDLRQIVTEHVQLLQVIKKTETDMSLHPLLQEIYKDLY
Put plainly: Agonist activity at PPARgamma (unknown origin) expressed in HEK293T cells incubated for 14 to 16 hrs under irradiation by hybrid Gal4 reporter gene assay. Type of assay: cell-based.

Assay [2] deals with T2, Peroxisome proliferator-activated receptor gamma (Homo sapiens) (UniProt P37231).
T2 sequence (whole entry): T1 sequence (P37231 whole entry)
Put plainly: Agonist activity at PPARy in human HepG2 cells transfected with human PPRE at 10 uM incubated for 14 to 16 hrs using pre-irradiated compound by firefly luciferase reporter gene assay. The assay is classed as cell-based. Particulars: filed as agonist, time hrs 14-16. Put shortly: (§1)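 HepG2 cells on collagen-coated wells, transfected (Lipofectamine 3000) with PPRE1-pGL3 (human full-length PPRE driving firefly luciferase) plus pRL-SV40; endogenous PPARγ/RXR, no overexpression. Compound in Opti-MEM, 0.1% DMSO, 14–16 h; cis state held by 75 ms 370 nm pulses every 15 s. Firefly/Renilla normalised, fold activation over DMSO control; rosiglitazone reference.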
For orientation: In a reporter assay the amount or activity of a reporter protein is the signal.

Assay [3] deals with T2, Peroxisome proliferator-activated receptor gamma (Homo sapiens). Put plainly: (§2) Binding affinity to recombinant PPARy LBD (unknown origin) expressed in Escherichia coli BL21 DE3 using pre-irradiated compound by ITC assay. Put shortly: (§3)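 ITC at 25 °C: 300 µM compound, pre-irradiated 5 min at 365 nm, titrated into 64 µM His-tag-cleaved PPARγ LBD (aa 234–505, E. coli BL21 DE3 with GroEL/ES, IMAC plus gel filtration) in 25 mM HEPES pH 7.5, 150 mM KF, 5 mM DTT, 10% glycerol, 1% DMSO. 31 injections (1.0 then 2.5 µL), 300 s apart, 75 rpm; buffer control.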

Assay [4] shares this target. Put plainly: Agonist activity at PPARgamma (unknown origin) expressed in HEK293T cells at 10 uM incubated for 14 to 16 hrs under irradiation by hybrid Gal4 reporter gene assay. Type of assay: cell-based. Particulars: time hrs 14-16. Put shortly: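 Gal4 hybrid reporter: HEK293T cells transiently co-transfected with Gal4–human PPARγ hinge+LBD fusion, Gal4-responsive firefly luciferase reporter and Renilla normalisation plasmid. Compound added 5 h post-transfection in Opti-MEM, 0.1% DMSO final; 14–16 h incubation. Dual-Glo read-out, firefly/Renilla ratio, fold over DMSO control. Technical duplicates, at least two independent repeats.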

Assay [5] addresses T3, Peroxisome proliferator-activated receptor delta (Homo sapiens) (UniProt Q03181).
T3 sequence (whole entry): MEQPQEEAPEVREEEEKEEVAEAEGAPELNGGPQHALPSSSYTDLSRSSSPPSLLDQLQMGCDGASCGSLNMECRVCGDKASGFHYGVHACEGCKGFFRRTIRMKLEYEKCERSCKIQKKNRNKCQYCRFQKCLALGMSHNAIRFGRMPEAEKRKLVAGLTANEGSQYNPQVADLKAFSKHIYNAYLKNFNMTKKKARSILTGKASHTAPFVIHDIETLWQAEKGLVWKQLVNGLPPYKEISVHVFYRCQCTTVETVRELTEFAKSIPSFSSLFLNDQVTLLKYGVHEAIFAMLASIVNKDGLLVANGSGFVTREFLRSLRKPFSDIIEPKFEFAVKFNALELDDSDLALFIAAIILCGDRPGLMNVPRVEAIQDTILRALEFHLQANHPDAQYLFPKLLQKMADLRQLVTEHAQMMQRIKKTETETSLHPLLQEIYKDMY
The assay can be described thus: Agonist activity at PPARdelta (unknown origin) expressed in HEK293T cells at 10 uM incubated for 14 to 16 hrs under irradiation by hybrid Gal4 reporter gene assay. The assay is classed as cell-based. Conditions: time hrs 14-16. Put shortly:
(§4)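 HEK293T cells transfected (Lipofectamine LTX) with Gal4 fusion of human PPARα or PPARδ hinge region + LBD, pFR-Luc reporter and pRL-SV40; compound added in Opti-MEM with 0.1% DMSO 5 h post-transfection, 14–16 h incubation. Dual-Glo luciferase; firefly/Renilla ratio gives RLU, fold activation vs DMSO control. Duplicates, ≥2 independent repeats.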

In assay [6] the target is T4, Peroxisome proliferator-activated receptor alpha (Homo sapiens) (UniProt Q07869).
T4 sequence (whole entry): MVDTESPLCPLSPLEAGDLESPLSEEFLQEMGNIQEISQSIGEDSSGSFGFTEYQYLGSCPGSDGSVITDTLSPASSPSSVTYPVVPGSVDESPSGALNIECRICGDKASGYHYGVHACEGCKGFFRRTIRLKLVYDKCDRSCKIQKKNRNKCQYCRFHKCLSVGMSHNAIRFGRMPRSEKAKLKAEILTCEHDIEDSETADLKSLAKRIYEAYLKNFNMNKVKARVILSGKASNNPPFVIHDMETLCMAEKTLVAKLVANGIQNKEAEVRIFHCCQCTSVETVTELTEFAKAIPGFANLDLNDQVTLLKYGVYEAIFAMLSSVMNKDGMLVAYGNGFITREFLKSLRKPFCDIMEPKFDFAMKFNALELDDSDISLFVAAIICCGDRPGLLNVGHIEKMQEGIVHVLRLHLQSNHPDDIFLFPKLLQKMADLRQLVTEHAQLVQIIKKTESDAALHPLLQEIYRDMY
Put plainly: Agonist activity at PPARalpha (unknown origin) expressed in HEK293T cells at 10 uM incubated for 14 to 16 hrs under irradiation by hybrid Gal4 reporter gene assay. Type of assay: cell-based. Particulars: time hrs 14-16. The procedure, abridged:
as §4

Assay [7] has as its target T2, Peroxisome proliferator-activated receptor gamma (Homo sapiens). The assay can be described thus: Agonist activity at PPARy in human HepG2 cells transfected with human PPRE incubated for 14 to 16 hrs using pre-irradiated compound by firefly luciferase reporter gene assay relative to control. Type of assay: cell-based. Particulars: filed as agonist, time hrs 14-16. The procedure, abridged: as §1

The target in assay [8] is T1, Peroxisome proliferator-activated receptor gamma. The assay is described as §2. The procedure, abridged: as §3
The target is the same in assay [9]. The assay can be described thus: Agonist activity at PPARy in human HepG2 cells transfected with human PPRE incubated for 14 to 16 hrs using pre-irradiated compound by firefly luciferase reporter gene assay. Type of assay: cell-based. Put shortly: as §1

Turning to `O=C1NC(=O)C(Cc2ccc(/N=N/c3ccc(Cl)cc3)cc2)S1` (centres undefined), the EC50 – broadly, the concentration needed to bring the measured effect to its halfway point – in [1] worked out at 2.9 µM.

Consider `Cc1ccccc1-c1ccc(/N=N/c2ccc(CC3SC(=O)NC3=O)cc2)cc1` (centres undefined), for which the outcome in assay [2] was Active. The result in assay [3] was inactive. The molecule also showed a concentration giving a half-maximal response (EC50) in assay [1] of 2.8 µM.

For the molecule `O=C1NC(=O)C(Cc2ccc(/N=N\c3ccc(Cl)cc3)cc2)S1` (centres undefined), the concentration giving a half-maximal response (EC50) in assay [1] came to 7 µM.

In the case of `O=C1NC(=S)NC(=O)C1=Cc1ccc(/N=N/c2ccccc2)cc1`, the outcome in assay [4], in assay [5] and in assay [6] was inactive.

With `O=C(c1ccccc1)c1ccccc1N[C@@H](Cc1ccc(/N=N/c2ccccc2)cc1)C(=O)O`, the result in assay [5] and in [6] was inactive.

`O=C1NC(=O)C(Cc2ccc(/N=N\c3ccc(C(F)(F)F)cc3)cc2)S1` (centres undefined): a half-maximal effect in assay [1] (EC50) was put at 6.5 µM.

In [1], `O=C1NC(=O)C(Cc2ccc(/N=N\c3ccccc3)cc2)S1` (centres undefined) showed an EC50 of 6.3 µM.

`Cc1ccccc1-c1ccc(/N=N\c2ccc(CC3SC(=O)NC3=O)cc2)cc1` (centres undefined) returned a fold change (FC) in assay [7] of 2.4. Besides, in [8], the equilibrium dissociation constant (Kd) – broadly, a measure of binding affinity in units of concentration – is 9.3 µM. In addition, the EC50 in [1] is 6.4 µM; in assay [9], 0.9 µM.

Regarding `O=C1NC(=O)C(Cc2ccc(/N=N/c3ccc(C(F)(F)F)cc3)cc2)S1` (centres undefined), the response in [1] was half-maximal at 2.2 µM (EC50).

As for `O=C1NC(=O)C(Cc2ccc(/N=N/c3ccccc3)cc2)S1` (centres undefined), the outcome in assay [5] was inactive. This molecule came in with a concentration giving a half-maximal response (EC50) in [1] of 2.2 µM.
